Data published in PMC7651632 (RSC Medicinal Chemistry, 2020).
“Also recorded” adds a separate entry of the source.

How the values were obtained:
[1] = test system: L. mexicana amastigotes within macrophage host (RAW 267.4); experiment: Infected cell assay: screening against infected macrophages; format: cell-based, Leishmania mexicana; settings: 24 h
RAW 267.4 macrophages = experiment: Cytotoxicity screening against RAW267.4 macrophages; format: cell-based, Mus musculus
Outline: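 Only compounds retained after the axenic amastigote dose-response screen were tested. Host RAW 267.4 macrophages were used. […] Selectivity index is macrophage ED50 divided by axenic amastigote ED50.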

[2] = test system: L. mexicana axenic amastigotes; experiment: Primary screen against axenic amastigotes, single concentration; format: cell-based, Leishmania mexicana; settings: 50 μM, in duplicate, inhibition of amastigote proliferation
Outline: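 Run in a 96-well format against mammalian-stage L. mexicana axenic amastigotes. Each test compound was tested at a single 50 μM in duplicate, with inhibition of amastigote proliferation as the read-out. Amphotericin B served as positive control, and plate robustness was judged by Z′ factor.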

[3] = test system: axenic L. mexicana amastigotes; experiment: Secondary dose response screen against axenic amastigotes; format: cell-based, Leishmania mexicana; settings: 50 µM to 0.21 µM, 24 h + 24 h alamarBlue, 33 °C

| SMILES | % inhibition Primary screen [2] | also measured |
| --- | --- | --- |
| CC1(C)CC[C@]2(C(=O)O)CC[C@]3(C)C(=CC[C@@H]4[C@@]5(C)CC[C@H](OC(=O)CCC(=O)O)[C@@](C)(COC(=O)CCC(=O)O)[C@@H]5CC[C@]43C)[C@@H]2C1 [IVL-1, hederagenin disuccinate] |  | InMAC ED50 - effective dose to kill 50% of amastigotes within macrophage host (RAW 267.4) [1]: not active; SI - selectivity index, RAW ED50/AMA ED50 (RAW 267.4 macrophages; RAW 267.4 macrophages versus axenic L. mexicana amastigotes): > 43.5; RAW ED50 - effective dose to kill 50% of host macrophage (RAW 267.4) (RAW 267.4 macrophages; toxicity study, 100 µM to 0.41 µM, 24 h): >100 µM |
| CC1(C)CC[C@]2(C(=O)O)CC[C@]3(C)C(=CC[C@@H]4[C@@]5(C)CC[C@H](O)[C@@](C)(CO)[C@@H]5CC[C@]43C)[C@@H]2C1 [IVL-7, hederagenin] | < 95% |  |
| CC1(C)CC[C@]2(C(=O)O)CC[C@]3(C)C(=CC[C@@H]4[C@@]5(C)CC[C@H](O)C(C)(C)[C@@H]5CC[C@]43C)[C@@H]2C1 [IVL-8, Oleanolic acid] | fell below the threshold; also recorded: deselected |  |
| CC1(C)CC[C@]2(C(=O)O)CC[C@]3(C)C(=CCC4[C@@]5(C)CC[C@H](O[C@@H]6O[C@H](CO)[C@@H](O)[C@H](O)[C@H]6O[C@@H]6O[C@H](CO)[C@@H](O)[C@H](O)[C@H]6O)[C@@](C)(CO)C5CC[C@]43C)[C@@H]2C1 (some centres unmarked) [IVL-14, hederoside F] | fell below the threshold; also recorded: did not reach this cut-off |  |
| C[C@@H]1O[C@@H](O[C@H]2[C@H](O)[C@@H](O)[C@H](OC[C@H]3O[C@@H](OC(=O)[C@]45CCC(C)(C)C[C@H]4C4=CC[C@@H]6[C@@]7(C)CC[C@H](O[C@@H]8OC[C@H](O)[C@H](O)[C@H]8O)[C@@](C)(CO)[C@@H]7CC[C@@]6(C)[C@]4(C)CC5)[C@H](O)[C@@H](O)[C@@H]3O)O[C@@H]2CO)[C@H](O)[C@H](O)[C@H]1O [IVL-15, hederacoside D] | inactive |  |
| CC1(C)CC[C@]2(CO)CC[C@]3(C)C(=CC[C@@H]4[C@@]5(C)CC[C@@H]6O[C@H]([C@H](O)[C@@H](O)[C@@H](O)CO)OC[C@@]6(C)[C@@H]5CC[C@]43C)[C@@H]2C1 [IVL-80, Anemoclemoside A2] |  | AMA ED50 - effective dose to kill 50% of axenic L. mexicana amastigotes [3]: >50 µM |
